Measurements: ChEMBL document CHEMBL1155930, “Novel dimeric aryldiketo containing inhibitors of HIV-1 integrase: effects of the phenyl substituent and the linker orientation” (Bioorg Med Chem, 2008)

Assays:
[1] = molecular target: T1, Human immunodeficiency virus type 1 integrase (Human immunodeficiency virus 1, UniProt Q7ZJM1); test: Inhibition of wild-type HIV1 integrase 3'-processing activity using [32P]-labeled linear oligonucleotide substrate by polyacrylamide gel electrophoresis
Procedure, shortened: (§1)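 Wild-type IN (final 200 nM) preincubated with inhibitor for 30 min at 30 °C in buffer containing 50 mM NaCl, 1 mM HEPES pH 7.5, 50 μM EDTA, 50 μM DTT, 10% glycerol, 7.5 mM MnCl2, 0.1 mg/mL BSA, 10 mM 2-mercaptoethanol, 10% DMSO, 25 mM MOPS pH 7.2. Then 20 nM 5'-32P-labeled annealed 21-mer duplex added, 1 h more. Quenched with formamide loading dye. IC50 from log concentration vs percent inhibition.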

[2] = molecular target: T1, Human immunodeficiency virus type 1 integrase; test: Inhibition of wild-type HIV1 integrase strand transfer activity using [32P]-labeled linear oligonucleotide substrate by polyacrylamide gel electrophoresis; procedure, shortened: as §1

T1 sequence (Q7ZJM1 whole entry): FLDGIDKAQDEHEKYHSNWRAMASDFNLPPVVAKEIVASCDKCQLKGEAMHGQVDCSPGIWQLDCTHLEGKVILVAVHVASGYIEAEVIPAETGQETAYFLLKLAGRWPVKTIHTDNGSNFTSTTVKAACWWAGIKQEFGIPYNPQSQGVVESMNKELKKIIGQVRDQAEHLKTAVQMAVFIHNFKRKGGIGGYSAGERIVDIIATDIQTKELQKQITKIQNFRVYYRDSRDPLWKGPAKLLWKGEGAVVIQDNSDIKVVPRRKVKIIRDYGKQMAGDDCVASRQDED

IC50 [1] [µM] | IC50 [2] [µM] | Structure (SMILES)
> 100 | > 100 | O=C(CC(=O)c1ccccc1Cl)C(=O)N1CCN(C(=O)C(=O)CC(=O)c2ccccc2Cl)CC1
> 100 | 100 | CC(C)(C)OC(=O)N1CCC(NC(=O)/C(O)=C/C(=O)c2ccc(F)cc2)CC1
> 100 | > 100 | COC(=O)/C(O)=C/C(=O)c1cccc(N(Cc2ccccc2)Cc2ccccc2)c1
> 100 | 25 | O=C(CC(=O)c1ccc(C(F)(F)F)cc1)C(=O)N1CCN(C(=O)C(=O)CC(=O)c2ccc(C(F)(F)F)cc2)CC1
94 | 4.7 | Cc1cc(C(=O)/C=C(\O)C(=O)O)ccc1Cl
> 100 | 14 | CCCCCC12CCC(C(=O)Nc3cccc(C(=O)CC(=O)C(=O)O)c3)(CC1)CC2
> 100 | 27 | COc1cccc(C(=O)/C=C(\O)C(=O)O)c1
> 100 | 17 | O=C(O)/C(O)=C/C(=O)c1ccccc1Cl
> 100 | 41 | O=C(CC(=O)c1ccc(C(F)(F)F)cc1)C(=O)NC1CCC(NC(=O)C(=O)CC(=O)c2ccc(C(F)(F)F)cc2)CC1 (stereo not drawn)
99 | 31 | O=C(CC(=O)c1ccccc1Cl)C(=O)NC1CCN(C(=O)C(=O)CC(=O)c2ccccc2Cl)CC1
23 | < 0.4 | O=C(CC(=O)c1cccc(OCc2ccccc2)c1)C(=O)NC1CCN(C(=O)C(=O)CC(=O)c2cccc(OCc3ccccc3)c2)CC1
> 100 | 58 | O=C(O)/C(O)=C/C(=O)c1ccccc1F
19 | < 0.4 | O=C(O)/C(O)=C/C(=O)c1cccc(OCc2ccccc2)c1
56 | 1.8 | O=C(CC(=O)c1cccc(OCc2ccccc2)c1)C(=O)N1CCN(C(=O)C(=O)CC(=O)c2cccc(OCc3ccccc3)c2)CC1
> 100 | > 100 | COC(=O)/C(O)=C/C(=O)c1ccccc1F
> 100 | 33 | O=C(O)/C(O)=C/C(=O)c1ccc(C(F)(F)F)cc1
> 100 | 7 | O=C(CC(=O)c1cccc(OCc2ccccc2)c1)C(=O)NC1CCC(NC(=O)C(=O)CC(=O)c2cccc(OCc3ccccc3)c2)CC1 (stereo not drawn)

IC50 [1] [µM] | IC50 [2] [µM] | Structure (SMILES)
26 | 0.6 | COC(=O)/C(O)=C/C(=O)c1cccc(Cc2ccccc2F)c1
> 100 | 88 | O=C(CC(=O)c1ccc(F)cc1)C(=O)NC1CCN(C(=O)C(=O)CC(=O)c2ccc(F)cc2)CC1
> 100 | 29 | O=C(CC(=O)c1ccc(F)cc1)C(=O)N1CCN(C(=O)C(=O)CC(=O)c2ccc(F)cc2)CC1
> 100 | 35.5 | O=C(CC(=O)c1ccc(F)cc1)C(=O)NC1CCC(NC(=O)C(=O)CC(=O)c2ccc(F)cc2)CC1 (stereo not drawn)
55 | < 0.4 | COc1ccc(C(=O)/C=C(\O)C(=O)O)cc1OCc1ccccc1
> 100 | 53 | COc1cccc(C(=O)CC(=O)C(=O)NC2CCN(C(=O)C(=O)CC(=O)c3cccc(OC)c3)CC2)c1
> 100 | 45 | O=C(O)/C(O)=C/C(=O)c1ccc([N+](=O)[O-])cc1
> 100 | 55 | O=C(CC(=O)c1ccccc1F)C(=O)NC1CCC(NC(=O)C(=O)CC(=O)c2ccccc2F)CC1 (stereo not drawn)
> 100 | 16 | COC(=O)/C(O)=C/C(=O)c1ccc(OC)c(OCc2ccccc2)c1
91 | 3 | O=C(CC(=O)c1cccc(OCc2ccccc2)c1)C(=O)OC1CCN(C(=O)C(=O)CC(=O)c2cccc(OCc3ccccc3)c2)CC1
> 100 | > 100 | COC(=O)/C(O)=C/C(=O)c1ccc(F)cc1
> 100 | 14 | COC(=O)/C(O)=C/C(=O)c1cccc(OCc2ccccc2)c1
> 100 | 26 | COc1cccc(C(=O)CC(=O)C(=O)NC2CCC(NC(=O)C(=O)CC(=O)c3cccc(OC)c3)CC2)c1 (stereo not drawn)
> 100 | 26 | COc1cccc(C(=O)CC(=O)C(=O)N2CCN(C(=O)C(=O)CC(=O)c3cccc(OC)c3)CC2)c1
99 | 7 | COC(=O)/C(O)=C/C(=O)c1cccc(NC(=O)OCc2ccccc2)c1
92 | 30 | O=C(CC(=O)c1ccccc1Cl)C(=O)NC1CCC(NC(=O)C(=O)CC(=O)c2ccccc2Cl)CC1 (stereo not drawn)
> 100 | 24.2 | O=C(O)/C(O)=C/C(=O)c1ccccc1
